# In ChEMBL document CHEMBL1131058, “Studies on quinazolines and 1,2,4-benzothiadiazine 1,1-dioxides. 8.1, 2 synthesis and pharmacological evaluation of tricyclic fused quinazolines and 1,2,4-benzothiadiazine 1,1-dioxides as potential alpha1-adrenoceptor antagonists” (J Med Chem, 1998):
# Legend:
# [1] = target: T1, Adrenergic receptor alpha-1 (Rattus norvegicus, UniProt P15823+P23944+P43140); assay: Binding affinity towards Alpha-1 adrenergic receptor measured by displacement of [3H]prazosin from rat brain cortex membranes; assay type: cell membranes, Membrane
# T1 sequence (P15823 whole entry): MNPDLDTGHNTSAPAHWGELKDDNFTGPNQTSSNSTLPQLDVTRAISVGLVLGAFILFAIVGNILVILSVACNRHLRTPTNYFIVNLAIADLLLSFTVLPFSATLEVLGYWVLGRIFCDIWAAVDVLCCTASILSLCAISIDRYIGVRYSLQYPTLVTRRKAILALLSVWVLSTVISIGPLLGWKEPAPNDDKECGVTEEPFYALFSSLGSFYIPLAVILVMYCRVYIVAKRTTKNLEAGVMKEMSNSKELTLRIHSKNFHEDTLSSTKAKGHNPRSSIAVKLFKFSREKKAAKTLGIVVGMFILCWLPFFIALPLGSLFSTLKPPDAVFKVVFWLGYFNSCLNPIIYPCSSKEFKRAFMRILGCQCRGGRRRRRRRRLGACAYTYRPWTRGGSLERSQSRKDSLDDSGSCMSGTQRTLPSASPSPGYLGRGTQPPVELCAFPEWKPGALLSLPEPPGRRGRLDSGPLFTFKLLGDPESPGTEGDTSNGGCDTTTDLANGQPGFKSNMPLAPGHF
# T1 sequence (P23944 whole entry): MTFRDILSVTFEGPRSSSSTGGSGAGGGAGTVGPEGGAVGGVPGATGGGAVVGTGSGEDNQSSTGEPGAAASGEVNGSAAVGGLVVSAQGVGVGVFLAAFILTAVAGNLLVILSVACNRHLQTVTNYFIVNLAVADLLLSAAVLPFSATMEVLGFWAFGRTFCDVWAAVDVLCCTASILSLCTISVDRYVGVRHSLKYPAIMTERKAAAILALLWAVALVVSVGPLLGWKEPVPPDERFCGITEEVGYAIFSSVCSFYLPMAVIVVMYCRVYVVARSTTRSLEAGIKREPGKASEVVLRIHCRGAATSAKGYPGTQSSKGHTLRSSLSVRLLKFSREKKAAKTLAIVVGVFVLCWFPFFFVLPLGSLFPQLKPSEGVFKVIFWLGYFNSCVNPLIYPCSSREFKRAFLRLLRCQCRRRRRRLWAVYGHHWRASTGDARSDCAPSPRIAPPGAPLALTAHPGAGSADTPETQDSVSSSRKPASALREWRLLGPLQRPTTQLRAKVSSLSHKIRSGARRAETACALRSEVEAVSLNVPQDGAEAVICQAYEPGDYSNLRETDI
# T1 sequence (P43140 whole entry): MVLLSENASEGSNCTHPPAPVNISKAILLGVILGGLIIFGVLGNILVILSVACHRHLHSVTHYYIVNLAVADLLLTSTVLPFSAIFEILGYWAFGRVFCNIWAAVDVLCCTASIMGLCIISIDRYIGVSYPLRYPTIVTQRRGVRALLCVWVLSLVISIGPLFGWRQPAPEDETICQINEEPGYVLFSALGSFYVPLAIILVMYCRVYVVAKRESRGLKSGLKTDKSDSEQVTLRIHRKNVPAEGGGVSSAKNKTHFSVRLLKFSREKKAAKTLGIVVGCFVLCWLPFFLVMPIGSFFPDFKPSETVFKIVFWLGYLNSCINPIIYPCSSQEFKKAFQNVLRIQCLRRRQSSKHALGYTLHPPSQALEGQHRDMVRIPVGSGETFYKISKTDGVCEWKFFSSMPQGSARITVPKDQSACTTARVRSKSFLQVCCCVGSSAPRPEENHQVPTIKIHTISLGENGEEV
# Procedure, shortened: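 Triplicate competition binding against 0.2-0.25 nM [³H]prazosin in Tris buffer pH 7.4, 30 min at room temperature. Competitor range 0.1-200 nM. Nonspecific binding defined with 10 µM phentolamine. Reaction stopped by GF/B filtration with two cold Tris washes. Membrane protein 300-400 µg per assay. Ki calculated from the data; mean ± SEM of 3-6 experiments.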
# [2] = target: T2, Adrenergic receptor alpha-2 (Rattus norvegicus, UniProt P22086+P19328+P22909); assay: Displacement of clonidine from Alpha-2 adrenergic receptor in rat brain cortex; assay type: tissue-based
# T2 sequence (P22086 whole entry): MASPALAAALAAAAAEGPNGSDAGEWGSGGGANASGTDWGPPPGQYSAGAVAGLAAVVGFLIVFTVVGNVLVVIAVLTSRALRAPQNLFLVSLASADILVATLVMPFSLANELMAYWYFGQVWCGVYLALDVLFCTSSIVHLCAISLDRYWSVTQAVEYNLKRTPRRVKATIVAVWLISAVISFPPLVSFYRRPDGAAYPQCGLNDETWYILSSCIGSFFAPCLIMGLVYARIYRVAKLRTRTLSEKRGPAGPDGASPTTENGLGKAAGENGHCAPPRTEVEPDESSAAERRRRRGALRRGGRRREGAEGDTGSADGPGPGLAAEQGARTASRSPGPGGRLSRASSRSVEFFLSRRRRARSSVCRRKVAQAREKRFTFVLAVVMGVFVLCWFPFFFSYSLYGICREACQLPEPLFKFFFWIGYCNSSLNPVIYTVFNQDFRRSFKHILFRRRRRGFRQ
# T2 sequence (P19328 whole entry): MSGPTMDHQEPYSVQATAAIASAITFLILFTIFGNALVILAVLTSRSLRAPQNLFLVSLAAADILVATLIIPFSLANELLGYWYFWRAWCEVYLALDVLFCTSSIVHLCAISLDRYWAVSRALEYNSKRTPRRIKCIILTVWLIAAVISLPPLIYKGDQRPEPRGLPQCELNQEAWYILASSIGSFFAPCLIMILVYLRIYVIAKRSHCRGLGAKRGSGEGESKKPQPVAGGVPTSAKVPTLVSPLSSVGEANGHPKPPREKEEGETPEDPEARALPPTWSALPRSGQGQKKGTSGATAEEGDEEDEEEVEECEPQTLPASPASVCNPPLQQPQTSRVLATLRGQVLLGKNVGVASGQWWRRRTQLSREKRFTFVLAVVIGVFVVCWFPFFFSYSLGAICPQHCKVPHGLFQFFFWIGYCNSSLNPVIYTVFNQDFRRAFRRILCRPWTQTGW
# T2 sequence (P22909 whole entry): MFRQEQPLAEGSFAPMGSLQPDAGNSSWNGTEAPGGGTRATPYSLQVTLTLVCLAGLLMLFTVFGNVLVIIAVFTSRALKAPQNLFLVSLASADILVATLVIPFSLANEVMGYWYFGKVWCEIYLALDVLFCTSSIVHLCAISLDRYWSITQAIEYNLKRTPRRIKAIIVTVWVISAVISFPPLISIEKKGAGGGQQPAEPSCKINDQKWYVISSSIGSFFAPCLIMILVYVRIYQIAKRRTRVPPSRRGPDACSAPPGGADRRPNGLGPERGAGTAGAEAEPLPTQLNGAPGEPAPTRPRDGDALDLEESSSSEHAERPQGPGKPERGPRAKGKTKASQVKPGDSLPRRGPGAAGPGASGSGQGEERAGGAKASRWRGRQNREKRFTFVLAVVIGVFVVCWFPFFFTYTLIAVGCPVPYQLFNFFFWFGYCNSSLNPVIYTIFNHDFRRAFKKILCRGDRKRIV
# Procedure, shortened: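 α2 competition binding run in triplicate with 1 nM [³H]clonidine plus 10 mM MgCl₂ in Tris pH 7.4, 30 min at room temperature. Test compounds at 1-100 µM. Nonspecific binding defined with 10 µM clonidine. Membranes collected on GF/B filters and washed twice with cold Tris. Protein 300-400 µg per assay. Ki given as mean ± SEM of 3-6 experiments.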
# [3] = Selectivity ratio for binding affinity towards alpha2 and alpha-1 adrenoceptors
# Procedure, shortened: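 Ratio of α2 Ki ([³H]clonidine binding) to α1 Ki ([³H]prazosin binding), both measured in rat cortical membrane competition assays.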
Structure (SMILES),Ki [1] [µM],Ki [2] [µM],Ratio [3]
O=S1(=O)c2ccccc2NC2=NCC(CN3CCN(c4ccccc4Cl)CC3)N21 (stereo not given),0.0118,2.29,194
Oc1nc2ccccc2c2nc(CN3CCN(c4ccccc4Cl)CC3)c(Br)n12,> 10,–,–
COc1ccccc1N1CCN(CC2CN=C3Nc4ccccc4S(=O)(=O)N32)CC1 (stereo not given),0.00495,0.46,93
Cn1c(=O)n2c(CN3CCN(c4ccccc4Cl)CC3)c(Br)nc2c2ccccc21,> 10,–,–
Oc1nc2ccccc2c2nc(CN3CCN(c4ccccc4Cl)CC3)cn12,0.00929,4.51,486
Cn1c(=O)n2c(CN3CCN(c4ccccc4Cl)CC3)cnc2c2ccccc21,0.00428,0.525,123
COc1ccccc1N1CCN(CC2CN=C3Nc4ccccc4C(=O)N32)CC1 (stereo not given),0.186,–,–
Cn1c(=O)n2c(Br)c(CN3CCN(c4ccccc4Cl)CC3)nc2c2ccccc21,> 10,–,–
Cn1c(=O)n2cc(CN3CCN(c4ccccc4Cl)CC3)nc2c2ccccc21,0.0141,0.513,36

# Further lines, results first:
Ki [1] [µM],Ki [2] [µM],Ratio [3],Structure (SMILES)
> 10,–,–,COc1ccccc1N1CCN(Cc2c(Br)sc3nc4ccccc4c(=O)n23)CC1
0.0065,3.25,499,COc1ccccc1N1CCN(Cc2cn3c(=O)n(C)c4ccccc4c3n2)CC1
> 10,–,–,COc1ccccc1N1CCN(Cc2nc3c4ccccc4n(C)c(=O)n3c2Br)CC1
> 10,–,–,COc1ccccc1N1CCN(Cc2nc3c4ccccc4nc(O)n3c2Br)CC1
> 10,–,–,COc1ccccc1N1CCN(Cc2csc3nc4ccccc4c(=O)n23)CC1
> 10,–,–,O=c1c2ccccc2nc2sc(Br)c(CN3CCN(c4ccccc4Cl)CC3)n12
> 10,–,–,COc1ccccc1N1CCN(Cc2c(Br)nc3c4ccccc4n(C)c(=O)n23)CC1
> 10,–,–,O=c1c2ccccc2nc2scc(CN3CCN(c4ccccc4Cl)CC3)n12
0.0061,3.09,506,COc1ccccc1N1CCN(Cc2cnc3c4ccccc4n(C)c(=O)n23)CC1
> 10,–,–,COc1ccccc1N1CCN(Cc2c(Br)nc3c4ccccc4nc(O)n23)CC1
> 10,–,–,Oc1nc2ccccc2c2nc(Br)c(CN3CCN(c4ccccc4Cl)CC3)n12
> 10,–,–,COc1ccccc1N1CCN(CC2CSc3nc4ccccc4c(=O)n32)CC1 (stereo not given)
